In ChEMBL document CHEMBL1135061, “Synthesis, hydrolytic activation and cytotoxicity of etoposide prodrugs” (Bioorg Med Chem Lett, 2002) one finds IC50, K obs and half-life data, which are given here for 3 compounds.

For one series, the system named is MOVP-3. The series can be described thus: Tested for cytotoxicity against VP 16 resistant Molt3 type MOVP-3 cell line expressing MDR-1 (++) gene. In kind it is functional, cell-based. The conditions noted are these: Homo sapiens. Put shortly:
(§1)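 XTT assay; 10,000 tumor cells/well preincubated 24 h at 37 °C, 5% CO2, then drug added directly from DMSO stocks over 100 fM to […] range. After 72 h XTT added, 4 h further incubation, OD read at 450 nm. IC50 (50% growth inhibition) derived from viability–dilution plots of duplicate runs.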

In series [1] the target is Cholinesterase (Homo sapiens) (UniProt P06276). In words: Tested for rate constant at 37 degree Celsius in PBS buffer at 8.8 pH containing human serum esterase expressed in 10 e-3 min e-1. The gist of the method: (§2)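 Prodrug dissolved at 37 °C in 20/80 vol% acetonitrile–aqueous PBS at the stated pH, in human serum, or with pig liver carboxylic ester hydrolase. Serum samples were pre-cleaned on C18 cartridges. Aliquots were quenched with an equal volume of acetonitrile and centrifuged, and the supernatant was analysed by HPLC peak area. k_obs was taken from the slope of first-order log conversion–time plots and reported as mean ± SD.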

The subject of another series is A2780. The series can be described thus: Tested for cytotoxicity against Ovarian carcinoma parental type A2780 cell line expressing MDR-1 (-) gene. Type of series: functional, cell-based. The following applies: Homo sapiens. The gist of the method: as §1
In series [2] the target is Cholinesterase (Homo sapiens) (UniProt P06276). In words: Tested for rate constant at 37 degree Celsius in PBS buffer at 10.5 pH containing human serum esterase expressed in 10 e-3 min e-1. Put shortly:
as §2

For a further series, the system named is ADR5000 cell line. The series can be described thus: Tested for cytotoxicity against Doxo resistant A2780 type ADR5000 cell line expressing MDR-1 (++) gene. Type of series: functional, cell-based. The following applies: Homo sapiens. The gist of the method:
as §1

The target in series [3] is Cholinesterase (Homo sapiens) (UniProt P06276). In words: Tested for rate constant at 37 degree Celsius in PBS buffer at 8.0 pH containing human serum esterase expressed in 10 e-3 min e-1. The gist of the method: as §2
Series [4] can be described thus: Tested for half life period at 37 degree Celsius in PBS buffer at 10.5 pH containing human serum esterase. Type of series: ADME. The following applies: pH 10.5. Put shortly: (§3)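 Drug at 37 °C in acetonitrile–aqueous buffer (20/80 vol%) at set pH, in human serum, or with pig liver carboxylic ester hydrolase. Serum samples pre-separated on C18 cartridges. Aliquots mixed 1:1 with acetonitrile, centrifuged, supernatant analysed by HPLC peak areas. First-order log conversion–time plots; k_obs and t1/2 from slopes; mean ± SD.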

In series [5] the target is Cholinesterase (Homo sapiens) (UniProt P06276). The series can be described thus: Tested for rate constant at 37 degree Celsius in PBS buffer at 7.3 pH in human serum containing porcine liver esterase expressed in 10 e-3 min e-1. In kind it is cell-free. The gist of the method: as §2
For the next series, the system named is SW480. In words: Tested for cytotoxicity against Colon adenocarcinoma resistant type SW480 cell line expressing MDR-1 (+) gene; ~50% cells affected by drug. In kind it is functional, cell-based. The following applies: Homo sapiens. Put shortly: as §1
A short description of series [6]: Tested for half life period at 37 degree Centigrade in PBS buffer at 7.3 pH containing human serum esterase. The conditions noted are these: pH 7.3. In kind it is ADME. The gist of the method:
as §3

The test system of another series is MOLT-3. In words: Tested for cytotoxicity against parental T-cell leukemia type Molt 3 cell line expressing MDR-1 (-) gene. Type of series: functional, cell-based. The conditions noted are these: Homo sapiens. The gist of the method: as §1
Series [7] is described as follows: Tested for half life period at 37 degree Celsius in PBS buffer at 8.8 pH containing human serum esterase. Type of series: ADME. The conditions noted are these: pH 8.8. Put shortly: as §3
A short description of series [8]: Tested for half life period at 37 degree Celsius in PBS buffer at 8.0 pH containing human serum esterase. In kind it is ADME. The conditions noted are these: pH 8. Put shortly:
as §3

In a further series the test system is VCR100. In words: Tested for cytotoxicity against T-lymphoblastoide VC resistant type VCR 100 cell line expressing MDR-1 (+) gene. In kind it is functional, cell-based, Homo sapiens. The gist of the method: as §1
Series [9] has as its system HT-29. In words: Tested for cytotoxicity against Colon carcinoma type HT-29 cell line expressing MDR-1 (-) gene. The following applies: Homo sapiens. In kind it is functional, cell-based. Put shortly: as §1
The nature of series [10]: Tested for half life period at 37 degree Celsius in PBS buffer at 7.3 pH containing porcine liver esterase. In kind it is ADME, Sus scrofa. The conditions noted are these: pig, pH 7.3. The gist of the method: as §3
For series [11], the target named is T1, S-formylglutathione hydrolase (Sus scrofa) (UniProt Q9GJT2).
T1 sequence (whole entry): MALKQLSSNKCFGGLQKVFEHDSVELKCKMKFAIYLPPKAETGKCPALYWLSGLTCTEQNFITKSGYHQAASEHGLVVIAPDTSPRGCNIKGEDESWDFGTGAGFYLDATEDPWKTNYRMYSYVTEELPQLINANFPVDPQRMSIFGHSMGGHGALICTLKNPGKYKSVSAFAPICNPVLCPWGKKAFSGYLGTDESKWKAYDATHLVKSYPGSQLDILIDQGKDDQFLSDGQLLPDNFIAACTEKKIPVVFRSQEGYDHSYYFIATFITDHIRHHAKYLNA
The series can be described thus: Tested for rate constant at 37 degree Celsius in PBS buffer at 11.8 pH containing porcine liver esterase expressed in 10 e-3 min e-1. Put shortly: as §3

Series [12] in a line: Tested for half life period at 37 degree Celsius in PBS buffer at 7.3 pH in containing porcine liver esterase. In kind it is ADME, Sus scrofa. The conditions noted are these: pig, pH 7.3. Put shortly:
as §3

Series [13] can be described thus: Tested for half life period at 37 degree Celsius in PBS buffer at 11.8 pH containing porcine liver esterase. In kind it is ADME, Sus scrofa. The conditions noted are these: pig, pH 11.8. Put shortly: as §3
Series [14] concerns HT-29. The series can be described thus: Tested for cytotoxicity against Colon carcinoma type HT-29 cell line expressing MDR-1 (-) gene; 35% of cells were affected. In kind it is functional, cell-based. The conditions noted are these: Homo sapiens. The gist of the method:
as §1

Sequence of Cholinesterase (Homo sapiens) (P06276 whole entry): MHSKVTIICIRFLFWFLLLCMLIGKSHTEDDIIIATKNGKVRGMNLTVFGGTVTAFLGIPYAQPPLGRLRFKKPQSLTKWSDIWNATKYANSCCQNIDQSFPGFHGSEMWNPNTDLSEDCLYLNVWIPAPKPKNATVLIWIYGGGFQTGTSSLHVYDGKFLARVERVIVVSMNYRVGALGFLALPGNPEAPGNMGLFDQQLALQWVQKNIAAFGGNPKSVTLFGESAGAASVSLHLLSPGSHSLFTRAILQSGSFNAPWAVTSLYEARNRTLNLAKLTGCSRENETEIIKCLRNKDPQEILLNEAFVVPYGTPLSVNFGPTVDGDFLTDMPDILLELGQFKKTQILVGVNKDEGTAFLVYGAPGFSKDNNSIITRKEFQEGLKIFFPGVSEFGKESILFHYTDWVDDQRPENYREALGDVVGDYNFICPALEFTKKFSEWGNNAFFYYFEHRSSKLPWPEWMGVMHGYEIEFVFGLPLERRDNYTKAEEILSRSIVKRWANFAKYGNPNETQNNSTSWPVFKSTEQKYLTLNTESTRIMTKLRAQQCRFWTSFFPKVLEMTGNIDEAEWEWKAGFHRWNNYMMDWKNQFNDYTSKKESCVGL

As usually defined, the IC50 is the concentration needed to halve the response being measured. In general, half-life refers to the time needed for the level to fall by half in the phase considered. With `COc1cc([C@@H]2c3cc4c(cc3C(O[C@@H]3O[C@H]5CO[C@@H](C)O[C@H]5[C@H](O)[C@@H]3O)C3COC(=O)[C@@H]32)OCO4)cc(OC)c1OC(=O)OCC(O)CO` (stereo partly drawn), the half-maximal inhibitory concentration (IC50) in the series with MOVP-3 was determined as 50 nM; in the series with A2780 it was 580 nM; in the series on ADR5000 cell line, 38000 nM; with SW480, 110 nM; with MOLT-3 it was 35 nM; in the series on VCR100, 7600 nM. In the series with HT-29 [9], this compound returned an IC50 of 5.7 nM. The K obs in [1] is 7.14; in [2] it was 100; in [3], 3.2; in series [5], 12.4. In addition, the half-life in series [4] worked out at 6.93 min; in series [6] it was 0.934 h; in series [7], 1.62 h; in series [8] it was 3.61 h.
On to `COc1cc([C@@H]2c3cc4c(cc3C(O[C@@H]3O[C@H]5CO[C@@H](C)O[C@H]5[C@H](O)[C@@H]3O)C3COC(=O)[C@@H]32)OCO4)cc(OC)c1OC(=O)OCC1COC(C)(C)O1` (stereo partly drawn), for which the IC50 in the series on MOVP-3 came to 12 nM; with A2780, 90 nM; in the series on ADR5000 cell line it was 6500 nM; in the series on SW480, 110 nM; in the series with MOLT-3, 10 nM; in the series on VCR100 it was 3200 nM. For the same compound, the IC50 in the series with HT-29 [9] amounted to 3.5 nM. In addition, the half-life turned out to be 0.236 h in series [10], 12.5 h in [12] and 1.39 h in series [13]. This compound displayed a K obs in series [11] of 8.33.
For `COc1cc([C@@H]2c3cc4c(cc3[C@@H](O[C@@H]3O[C@@H]5CO[C@@H](C)O[C@H]5[C@H](O)[C@H]3O)[C@H]3COC(=O)[C@H]23)OCO4)cc(OC)c1O` [ETOPOSIDE], the IC50 in the series on MOVP-3 worked out at 7550 nM; in the series on A2780 it was 65000 nM; in the series with ADR5000 cell line it was 100000 nM; in the series on SW480 it was 50000 nM; in the series on MOLT-3, 65 nM; with HT-29 [14] it was 10000 nM. This compound also registered an IC50 in the series on VCR100 of 15500 nM.
